ChEMBL document CHEMBL3244177, “Synthesis and prostaglandin-like activity of 2-(trans-3-hydroxy-1-octenyl)-3-indoleheptanoic acid” (J Med Chem, 1978)
Calls of active or inactive are those of the source. The rule behind the calls is not given here.

Tests used:
Assay type in all cases: tissue-based
[1] = organism: Rattus norvegicus; assay: Induction of Prostaglandin receptor-induced adenylate cyclase activation in rat liver homogenate assessed as increase in cAMP level at 6.7 to 13.4 x 10^-3 M after 10 mins relative to control
Procedure, shortened: (§1)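 Rat liver homogenate adenylate cyclase, 10 min at 37 °C in Tris-HCl 0.1 mol/L pH 8.0 with ATP 4 × 10^-3, MgSO4 15 × 10^-3, GTP 5 × 10^-4, EGTA 1 × 10^-4 and theophylline 5 × 10^-3 mol/L. Stopped by 2 min boiling, then frozen, thawed and centrifuged. cAMP in the supernatant measured by the Brown method, saline blanks, four replicates.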

[2] = organism: Cavia porcellus; assay: Effect on Prostaglandin receptor-induced contraction in guinea pig ileum assessed as intrinsic activity at 2.0 ug by kymography relative to PGE1
Procedure, shortened: (§2)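 Guinea-pig terminal ileum in a 3-mL oxygenated Tyrode bath at 30 °C with cyproheptadine 3 × 10^-9 mol/L. Dosed at 5-min intervals, 30 s contact, isotonic lever on a smoked drum. Final concentrations were 3.6–17.9 × 10^-7 mol/L for the compound and 0.94–18.8 × 10^-9 mol/L for PGE1 standards. Activity bracketed between two PGE1 doses, mean of five observations.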

[3] = organism: Rattus norvegicus; assay: Effect on Prostaglandin receptor-induced contraction in rat stomach fundus strip assessed as intrinsic activity at 0.4 ug by kymography relative to PGE1
Procedure, shortened: (§3)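 Rat fundus strips in Krebs, dosed once tone was constant. Final bath concentrations were 2.70–13.5 × 10^-7 mol/L for the compound and 0.70–14.0 × 10^-9 mol/L for PGE1 standards, from ethanol stocks. Auxotonic kymograph recording, 10-min cycle, 90 s contact. PGE1-like activity was bracketed between two PGE1 standard doses, mean of five observations per concentration.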

[4] = organism: Rattus norvegicus; assay: Inhibition of Prostaglandin receptor-induced adenylate cyclase activation in rat liver homogenate assessed as cAMP level at 6.7 to 13.4 x 10^-3 M after 10 mins relative to control
[5] = organism: Rattus norvegicus; assay: Effect on Prostaglandin receptor-induced contraction in rat stomach fundus strip assessed as intrinsic activity at 2.0 ug by kymography relative to PGE1; procedure, shortened: as §3
[6] = organism: Rattus norvegicus; assay: Induction of Prostaglandin receptor-induced adenylate cyclase activation in rat liver homogenate assessed as increase in cAMP level at equimolar dose of 2.8 x 10^-5 mol/L PGE1 after 10 mins relative to control; procedure, shortened: as §1
[7] = Competitive inhibition of Prostaglandin receptor in rat stomach fundus strip assessed as inhibition of PGE1-induced contraction by kymography
Procedure, shortened: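 Rat stomach fundus strip contractions to PGE1 11.3 × 10^-9 mol/L compared with and without analogue at 2.15–21.5 × 10^-6 mol/L. Stock in ethanol, diluted in Krebs. Kymograph with auxotonic lever, load 1 g baseline and 3 g maximal, 10-min dose cycle, 90 s contact. Approximate IC50 taken from the inhibition concentration-response curve in four preparations.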

[8] = organism: Rattus norvegicus; assay: Effect on Prostaglandin receptor-induced contraction in rat stomach fundus strip assessed as intrinsic activity at 0.8 ug by kymography relative to PGE1; procedure, shortened: as §3
[9] = organism: Rattus norvegicus; assay: Effect on Prostaglandin receptor-induced contraction in rat stomach fundus strip assessed as intrinsic activity at 1.6 ug by kymography relative to PGE1; procedure, shortened: as §3
[10] = organism: Cavia porcellus; assay: Effect on Prostaglandin receptor-induced contraction in guinea pig ileum assessed as intrinsic activity at 0.4 ug by kymography relative to PGE1; procedure, shortened: as §2
[11] = organism: Cavia porcellus; assay: Effect on Prostaglandin receptor-induced contraction in guinea pig ileum assessed as intrinsic activity at 1.6 ug by kymography relative to PGE1; procedure, shortened: as §2
[12] = organism: Cavia porcellus; assay: Effect on Prostaglandin receptor-induced contraction in guinea pig ileum assessed as intrinsic activity at 0.8 ug by kymography relative to PGE1; procedure, shortened: as §2

CCCCCC(O)/C=C/c1[nH]c2ccccc2c1CCCCCCC(=O)O (configuration not stated)
Activity [1]: Active
Intrinsic activity [2]: 0.0057
Intrinsic activity [3]: 0.00075
inhibition [4]: 40%
Intrinsic activity [5]: 0.00055
Activity [6]: inactive
IC50 [7]: 11.8 µM
Intrinsic activity [8]: 0.00075
Intrinsic activity [9]: 0.00056
Intrinsic activity [10]: 0.004
Intrinsic activity [11]: 0.0014
Intrinsic activity [12]: 0.0029
